Laboratory results from ChEMBL document CHEMBL1914454, “Novel N-linked aminopiperidine inhibitors of bacterial topoisomerase type II: broad-spectrum antibacterial agents with reduced hERG activity” (J Med Chem, 2011).
≈ marks a conversion by molar mass, not a printed value.

Assays:
Escherichia coli = test: Antibacterial activity against Escherichia coli W3110 after 18 to 24 hrs by broth microdilution method; assay type: functional; conditions: K-12 substr. W3110
Method in brief: (§1)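 Broth microdilution following CLSI guidelines in Mueller Hinton broth. Compounds in DMSO, diluted to 2% DMSO final, 11 doubling dilutions from 64 to 0.06 μg/mL. Incubated at 35 °C for 18−24 h; growth read by absorbance at 620 nm.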

[1] = Volume of distribution in Beagle dog at 3 mg/kg, iv; assay type: ADME, organism-based, Canis lupus familiaris; set-up: dose 3 mg/kg, route intravenous; conditions: in vivo
Method in brief: (§2)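 Plasma was sampled from 0 to 24 h and drug measured by LC–MS/MS. Parameters came from noncompartmental analysis.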

[2] = AUC in Beagle dog at 3 mg/kg, iv; assay type: ADME, organism-based, Canis lupus familiaris; set-up: dose 3 mg/kg, route intravenous; conditions: plasma; method in brief: as §2
[3] = Clearance in Wistar Han rat at 3 mg/kg, iv; assay type: ADME, organism-based; set-up: dose 3 mg/kg, route intravenous; conditions: in vivo
Method in brief: (§3)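 Groups of three Wistar Han rats got a 3 mg/kg iv bolus via a cannulated jugular vein. Serial whole-blood samples were taken at time intervals, and compound in plasma was quantified by LC–MS/MS. Parameters were estimated by a noncompartmental model.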

Pseudomonas aeruginosa = test: Antibacterial activity against Pseudomonas aeruginosa PAO1 after 18 to 24 hrs by broth microdilution method; assay type: functional; method in brief: as §1
Streptococcus pneumoniae = test: Antibacterial activity against penicillin-susceptible Streptococcus pneumoniae D39 after 18 to 24 hrs by broth microdilution method; assay type: functional
Method in brief: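 CLSI broth microdilution in 2.2% (w/v) Mueller Hinton broth with 0.65% (v/v) lysed horse blood. Compounds diluted from DMSO to 2% DMSO final, 11 doubling dilutions from 64 to 0.06 μg/mL. Incubated at 35 °C for 18−24 h; read at 620 nm.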

[4] = Half life in Beagle dog at 3 mg/kg, iv; assay type: ADME, organism-based, Canis lupus familiaris; set-up: dose 3 mg/kg, route intravenous; conditions: in vivo; method in brief: as §2
[5] = Oral bioavailability in Beagle dog at 10 mg/kg; assay type: ADME, organism-based, Canis lupus familiaris; conditions: in vivo; method in brief: as §2
[6] = Octanol-phosphate buffer partition coefficient, log D of the compound at pH 7.4 by LC/MS/UV analysis; conditions: octanol/phosphate buffer
[7] = Inhibition of Escherichia coli ATPase activity of topoisomerase 4 ParC/ParE subunit assessed as reduction in inorganic phosphate production after 24 hrs by ammonium molybdate/malachite-green based assay
Method in brief: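 Each reaction contained 0.5 nM each of E. coli ParC and ParE, 0.16 mM ATP and 0.005 mg/mL sheared salmon sperm DNA in 20 mM Tris pH 8.0 with 50 mM ammonium acetate, 8.0 mM MgCl₂, 0.5 mM EDTA, 5 mM DTT, 2.5% glycerol and 0.005% Brij-35. Compound dilution series; 24 h at room temperature. Quenched with malachite green; absorbance read at 650 nm. IC50 is the mean of three replicate experiments.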

[8] = Half life in Wistar Han rat at 3 mg/kg, iv; assay type: ADME, organism-based; set-up: dose 3 mg/kg, route intravenous; conditions: in vivo; method in brief: as §3
[9] = AUC in Wistar Han rat at 3 mg/kg, iv; assay type: ADME, organism-based; set-up: dose 3 mg/kg, route intravenous; conditions: plasma; method in brief: as §3
Staphylococcus aureus [10] = test: Antibacterial activity against methicillin-susceptible Staphylococcus aureus after 18 to 24 hrs by broth microdilution method; assay type: functional; method in brief: as §1
[11] = Clearance in Beagle dog at 3 mg/kg, iv; assay type: ADME, organism-based, Canis lupus familiaris; set-up: dose 3 mg/kg, route intravenous; conditions: in vivo; method in brief: as §2
[12] = Volume of distribution in Wistar Han rat at 3 mg/kg, iv; assay type: ADME, organism-based; set-up: dose 3 mg/kg, route intravenous; conditions: in vivo; method in brief: as §3
Mus musculus [13] = test: AUC (infinity) in Staphylococcus aureus ARC516 infected in CD1 mouse neutropenic thigh infection model at 20 mg/kg, ip qd by LC-MS/MS analysis; assay type: ADME, organism-based; set-up: time infinity, dose 20 mg/kg, route intraperitoneal; conditions: in vivo
Method in brief: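 Exposure in neutropenic CD-1 mice thigh-infected with S. aureus ARC516 (target 5 × 10⁵ cfu/thigh), dosed ip once daily from 2 h post-infection. Groups of three killed at timed intervals; blood taken by cardiac puncture. Plasma drug measured by LC-MS/MS; parameters from a noncompartmental model.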

Staphylococcus aureus [14] = test: Antibacterial activity against Staphylococcus aureus ARC516 infected in CD1 mouse neutropenic thigh infection model assessed as 1 log reduction in colony forming unit per […] at 20 mg/kg, ip qd administered 2 hrs post-infection measured 24 hrs post-treatment relative to vehicle treated control; assay type: functional; conditions: route intraperitoneal
Method in brief: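 Mice rendered neutropenic with ip cyclophosphamide (150 mg/kg 4 days and 100 mg/kg 1 day before infection), then infected with MSSA ARC516 at a target 5 × 10⁵ cfu/thigh. Groups of five dosed ip once daily from 2 h post-infection; vehicle group of five. At 24 h after treatment start, thighs homogenized and plated on tryptic soy agar, 37 °C overnight, cfu counted.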

[15] = Half life in Wistar Han rat at 4 mg/kg, iv; assay type: ADME, organism-based; set-up: dose 4 mg/kg, route intravenous; conditions: in vivo
Method in brief: (§4)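 Groups of three Wistar Han rats received a bolus injection into a cannulated jugular vein. Serial 200 μL whole-blood samples taken over time; plasma drug measured by LC-MS/MS; parameters estimated by noncompartmental analysis.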

Staphylococcus aureus [16] = test: Antibacterial activity against Staphylococcus aureus ARC516 infected in CD1 mouse neutropenic thigh infection model assessed as 1 log reduction in colony forming unit per […] at 12 mg/kg, ip qd administered 2 hrs post-infection measured 24 hrs post-treatment relative to vehicle treated control; assay type: functional; conditions: route intraperitoneal
Method in brief: (§5)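 CD-1 mice were made neutropenic with ip cyclophosphamide, 150 mg/kg at 4 days and 100 mg/kg at 1 day before infection. Methicillin-susceptible strain, target inoculum 5 × 10⁵ cfu/thigh. Groups of five received ip drug q.d. in 5% dextrose with lactic acid, pH 5.0, starting 2 h post-infection; five mice got vehicle. At 24 h, thighs were homogenized, plated on tryptic soy agar and incubated at 37 °C overnight for cfu.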

[17] = Fraction unbound in human plasma at 10 uM after 16 hrs by equilibrium dialysis
Mus musculus [18] = test: AUC (infinity) in Staphylococcus aureus ARC516 infected in CD1 mouse neutropenic thigh infection model at 48 mg/kg, ip qd by LC-MS/MS analysis; assay type: ADME, organism-based; set-up: dose 48 mg/kg, route intraperitoneal, time infinity; conditions: in vivo
Method in brief: (§6)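 CD-1 mice made neutropenic with ip cyclophosphamide (150 mg/kg day −4, 100 mg/kg day −1), thigh-infected with S. aureus ARC516 (target 5 × 10⁵ cfu/thigh). Dosed ip once daily starting 2 h post-infection, in 5% dextrose with lactic acid, pH 5.0. Groups of three sacrificed at timed intervals; cardiac-puncture blood; plasma analysed by LC-MS/MS; noncompartmental analysis.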

Mus musculus [19] = test: AUC (infinity) in Staphylococcus aureus ARC516 infected in CD1 mouse neutropenic thigh infection model at 12 mg/kg, ip qd by LC-MS/MS analysis; assay type: ADME, organism-based; set-up: time infinity, dose 12 mg/kg, route intraperitoneal; conditions: in vivo; method in brief: as §6
[20] = Volume of distribution in Wistar Han rat at 4 mg/kg, iv; assay type: ADME, organism-based; set-up: dose 4 mg/kg, route intravenous; conditions: in vivo; method in brief: as §4
Staphylococcus aureus [21] = test: Antibacterial activity against Staphylococcus aureus ARC516 infected in CD1 mouse neutropenic thigh infection model assessed as 1 log reduction in colony forming unit per […] at 24 mg/kg, ip qd administered 2 hrs post-infection measured 24 hrs post-treatment relative to vehicle treated control; assay type: functional; conditions: route intraperitoneal; method in brief: as §5
[22] = AUC in Wistar Han rat at 4 mg/kg, iv; assay type: ADME, organism-based; set-up: dose 4 mg/kg, route intravenous; conditions: plasma; method in brief: as §4
[23] = biological target: Voltage-gated inwardly rectifying potassium channel KCNH2 (Homo sapiens, UniProt Q12809); test: Inhibition of human ERG by ionworks HT assay
Voltage-gated inwardly rectifying potassium channel KCNH2, sequence (Q12809 whole entry): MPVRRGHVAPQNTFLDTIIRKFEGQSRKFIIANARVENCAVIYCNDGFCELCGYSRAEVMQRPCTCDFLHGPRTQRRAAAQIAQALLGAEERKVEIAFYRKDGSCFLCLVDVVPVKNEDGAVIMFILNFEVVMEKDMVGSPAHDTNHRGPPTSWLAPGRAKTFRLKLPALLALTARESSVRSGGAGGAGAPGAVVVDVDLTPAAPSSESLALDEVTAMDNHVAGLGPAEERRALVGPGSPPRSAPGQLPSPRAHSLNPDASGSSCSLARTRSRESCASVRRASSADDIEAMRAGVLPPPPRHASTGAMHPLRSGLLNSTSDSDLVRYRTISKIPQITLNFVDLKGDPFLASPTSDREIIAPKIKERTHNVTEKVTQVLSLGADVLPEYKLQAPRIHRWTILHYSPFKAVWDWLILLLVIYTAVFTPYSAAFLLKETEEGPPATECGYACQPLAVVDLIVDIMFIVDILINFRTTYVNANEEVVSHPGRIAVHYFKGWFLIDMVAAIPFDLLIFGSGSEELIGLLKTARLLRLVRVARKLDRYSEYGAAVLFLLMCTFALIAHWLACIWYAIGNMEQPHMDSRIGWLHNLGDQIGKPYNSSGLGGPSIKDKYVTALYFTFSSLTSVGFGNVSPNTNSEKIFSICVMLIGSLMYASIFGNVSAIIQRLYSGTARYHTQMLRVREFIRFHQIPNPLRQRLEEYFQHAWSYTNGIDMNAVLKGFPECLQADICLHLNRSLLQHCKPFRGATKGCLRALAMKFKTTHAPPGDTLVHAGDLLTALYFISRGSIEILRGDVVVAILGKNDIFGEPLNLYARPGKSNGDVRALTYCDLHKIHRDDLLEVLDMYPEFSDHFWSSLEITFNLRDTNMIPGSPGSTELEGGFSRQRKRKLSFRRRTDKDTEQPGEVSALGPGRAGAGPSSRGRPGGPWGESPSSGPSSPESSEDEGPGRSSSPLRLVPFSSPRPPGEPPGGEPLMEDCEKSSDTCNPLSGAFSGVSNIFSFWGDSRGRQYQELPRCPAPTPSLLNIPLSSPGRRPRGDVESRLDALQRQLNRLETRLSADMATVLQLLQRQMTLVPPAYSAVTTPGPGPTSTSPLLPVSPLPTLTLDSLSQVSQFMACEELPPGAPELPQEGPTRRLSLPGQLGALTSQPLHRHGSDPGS

Staphylococcus aureus [24] = test: Antibacterial activity against Staphylococcus aureus ARC516 infected in CD1 mouse neutropenic thigh infection model assessed as 1 log reduction in colony forming unit per […] at 48 mg/kg, ip qd administered 2 hrs post-infection measured 24 hrs post-treatment relative to vehicle treated control; assay type: functional; conditions: route intraperitoneal; method in brief: as §5
Staphylococcus aureus [25] = test: Antibacterial activity against Staphylococcus aureus ARC516 infected in CD1 mouse neutropenic thigh infection model assessed as 1 log reduction in colony forming unit per […] at 36 mg/kg, ip qd administered 2 hrs post-infection measured 24 hrs post-treatment relative to vehicle treated control; assay type: functional; conditions: route intraperitoneal; method in brief: as §5
Mus musculus [26] = test: AUC (infinity) in Staphylococcus aureus ARC516 infected in CD1 mouse neutropenic thigh infection model at 24 mg/kg, ip qd by LC-MS/MS analysis; assay type: ADME, organism-based; set-up: time infinity, dose 24 mg/kg, route intraperitoneal; conditions: in vivo; method in brief: as §6
[27] = Clearance in Wistar Han rat at 4 mg/kg, iv; assay type: ADME, organism-based; set-up: dose 4 mg/kg, route intravenous; conditions: in vivo; method in brief: as §4
Mus musculus [28] = test: AUC (infinity) in Staphylococcus aureus ARC516 infected in CD1 mouse neutropenic thigh infection model at 36 mg/kg, ip qd by LC-MS/MS analysis; assay type: ADME, organism-based; set-up: dose 36 mg/kg, route intraperitoneal, time infinity; conditions: in vivo
Method in brief: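 Plasma exposure in CD-1 mice, measured for analysis of the efficacy studies. Groups of three mice were sacrificed at timed intervals and whole blood was drawn by cardiac puncture. Plasma compound levels were measured by LC–MS/MS, and parameters were estimated by a noncompartmental model.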

SMILES: N#Cc1ccc2c(c1)N(CCN1CCC(NCc3ccc4c(n3)NC(=O)CO4)CC1)C(=O)CO2
- MIC (Escherichia coli): 0.25 µg/mL (≈ 0.541 µM)
- Vd [1]: 61 L/kg
- AUC [2]: 3090 ng·h/mL
- clearance [3]: 66 mL/min/kg
- MIC (Pseudomonas aeruginosa): 2 µg/mL (≈ 4.32 µM)
- MIC (Streptococcus pneumoniae): 0.5 µg/mL (≈ 1.08 µM)
- half-life [4]: 166 h
- bioavailability [5]: 64%
- logD [6]: 0.24
- IC50 [7]: 3.2 nM
- half-life [8]: 5.8 h
- AUC [9]: 640 ng·h/mL
- MIC (Staphylococcus aureus [10]): 0.13 µg/mL (≈ 0.281 µM)
- clearance [11]: 7.8 mL/min/kg
- Vd [12]: 23 L/kg

SMILES: C[C@H]1COc2c(N3CCN(C)CC3)c(F)cc3c(=O)c(C(=O)O)cn1c23.C[C@H]1COc2c(N3CCN(C)CC3)c(F)cc3c(=O)c(C(=O)O)cn1c23.O [LEVOFLOXACIN]
- AUC (Mus musculus [13]): 2.5 µg/h/mL
- FC (Staphylococcus aureus [14]): 1.46

SMILES: COc1ccc2ncc(=O)n(CCN3CCC(NCc4cc5c(cn4)OCCO5)CC3)c2c1
- half-life [15]: 2.8 h
- FC (Staphylococcus aureus [16]): 0.05
- fraction unbound at 16 h, 10 µM [17]: 0.57
- AUC (Mus musculus [18]): 1.79 µg/h/mL
- MIC (Escherichia coli): 0.5 µg/mL (≈ 1.11 µM)
- Vd [1]: 11 L/kg
- AUC [2]: 2300 ng·h/mL
- AUC (Mus musculus [19]): 0.47 µg/h/mL
- Vd [20]: 32 L/kg
- FC (Staphylococcus aureus [21]): 1.17
- MIC (Pseudomonas aeruginosa): 4 µg/mL (≈ 8.86 µM)
- MIC (Streptococcus pneumoniae): 0.06 µg/mL (≈ 0.133 µM)
- AUC [22]: 190 ng·h/mL
- half-life [4]: 8.3 h
- logD [6]: 0.93
- IC50 [7]: 5 nM
- IC50 [23]: 19000 nM
- FC (Staphylococcus aureus [24]): 2.79
- FC (Staphylococcus aureus [25]): 1.5
- MIC (Staphylococcus aureus [10]): 0.02 µg/mL (≈ 0.0443 µM)
- clearance [11]: 21 mL/min/kg
- AUC (Mus musculus [26]): 0.76 µg/h/mL
- clearance [27]: 338 mL/min/kg
- AUC (Mus musculus [28]): 1.17 µg/h/mL
